Data reported in ChEMBL document CHEMBL1148736, “N-Acylthiadiazolines, a new class of liver X receptor agonists with selectivity for LXRbeta” (J Med Chem, 2007).
pEC50: −log10 of the molar value. The source made the active and inactive calls. The rule behind the calls is not given here.

What was measured:
[1] = target: T1, Oxysterols receptor LXR-alpha (Homo sapiens, UniProt Q13133); assay: Agonist activity at GAL-linked human LXRalpha expressed in THP1 cells assessed as stimulation of coactivator recruitment by FRET assay; assay type: functional
T1 sequence (Q13133 whole entry): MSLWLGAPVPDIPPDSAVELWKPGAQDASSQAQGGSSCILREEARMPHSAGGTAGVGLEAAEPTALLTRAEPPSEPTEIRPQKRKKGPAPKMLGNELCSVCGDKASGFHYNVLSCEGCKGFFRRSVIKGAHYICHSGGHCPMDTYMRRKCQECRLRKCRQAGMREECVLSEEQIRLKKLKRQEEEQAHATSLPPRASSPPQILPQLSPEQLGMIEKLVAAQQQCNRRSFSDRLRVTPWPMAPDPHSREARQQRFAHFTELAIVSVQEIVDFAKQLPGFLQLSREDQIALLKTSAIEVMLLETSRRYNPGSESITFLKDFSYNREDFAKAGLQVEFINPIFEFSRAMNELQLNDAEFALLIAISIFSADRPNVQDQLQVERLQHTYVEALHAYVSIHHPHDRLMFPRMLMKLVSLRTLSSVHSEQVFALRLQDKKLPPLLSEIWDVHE
Procedure, shortened: (§1)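 Cell-free TR-FRET coactivator recruitment: 20 nM His-tagged hLXRα or hLXRβ, 300 nM biotinylated SRC-1 peptide, Eu-anti-His antibody, APC-streptavidin. 12-point curves from 20 µM; 1 h at 37 °C. Duplicate. %E = maximal coactivator recruitment relative to reference dual agonist in same experiment.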

[2] = target: T2, Oxysterols receptor LXR-beta (Homo sapiens) (UniProt P55055); assay: Agonist activity at GAL-linked human LXRbeta expressed in THP1 cells assessed as stimulation of co-activator recruitment by FRET assay relative to GW-3965; assay type: functional; procedure, shortened: as §1
T2 sequence (whole entry): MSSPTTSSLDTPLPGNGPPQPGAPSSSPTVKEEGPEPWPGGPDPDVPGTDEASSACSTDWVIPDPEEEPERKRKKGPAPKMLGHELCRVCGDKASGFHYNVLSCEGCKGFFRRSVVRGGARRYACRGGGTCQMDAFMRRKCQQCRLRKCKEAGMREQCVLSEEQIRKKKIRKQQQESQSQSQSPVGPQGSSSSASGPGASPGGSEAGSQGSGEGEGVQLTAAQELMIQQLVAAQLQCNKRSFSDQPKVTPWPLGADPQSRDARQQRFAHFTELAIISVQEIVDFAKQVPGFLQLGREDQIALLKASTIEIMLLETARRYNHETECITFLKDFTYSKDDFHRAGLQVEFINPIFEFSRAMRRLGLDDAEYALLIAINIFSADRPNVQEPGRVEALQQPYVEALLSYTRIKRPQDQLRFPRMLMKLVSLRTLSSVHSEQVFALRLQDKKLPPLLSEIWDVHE

[3] = target: T3, Oxysterols receptor LXR-beta (Homo sapiens, UniProt P55055); assay: Agonist activity at GAL-linked human LXRbeta expressed in THP1 cells assessed as stimulation of co-activator recruitment by FRET assay; assay type: functional; procedure, shortened: as §1
T3 sequence (P55055 whole entry): T2 sequence (whole entry)

THP-1 [4] = assay: Increase in ABCA1 gene expression in THP1 cells at 10 uM relative to GW-3965; assay type: functional, Homo sapiens
Procedure, shortened: (§2)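 THP-1 cells differentiated with 40 ng/mL PMA for 1 day, then switched to RPMI with 2% lipoprotein-deficient FBS. Compound added 6 h later at 1 or 10 µM in DMSO, incubated 24 h. ABCA1 mRNA by one-step TaqMan qRT-PCR, triplicate, multiplexed with 36B4; fold induction vs DMSO, expressed relative to reference dual agonist.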

THP-1 [5] = assay: Increase in ABCA1 gene expression in THP1 cells at 1 uM relative to GW-3965; assay type: functional, Homo sapiens; procedure, shortened: as §2
[6] = target: T4, Oxysterols receptor LXR-alpha (Homo sapiens) (UniProt Q13133); assay: Agonist activity at GAL-linked human LXRalpha expressed in THP1 cells assessed as stimulation of co-activator recruitment by FRET assay relative to GW-3965; assay type: functional; procedure, shortened: as §1
T4 sequence (whole entry): T1 sequence (Q13133 whole entry)

[7] = target: T2, Oxysterols receptor LXR-beta (Homo sapiens); assay: Activity at human LXRbeta by Gal4 transactivation assay relative to GW-3965
Procedure, shortened: (§3)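 GAL4 DBD fused to hLXRα or hLXRβ LBD in pcDNA3, co-transfected into HepG2 with luciferase reporter. Cells in DMEM with 10% lipoprotein-deficient FBS, 7.5 µM lovastatin, 100 µM mevalonic acid. Ligand added 24 h post-transfection as 11-point curves from 10 µM; luciferase read after 16 h. Run in quadruplicate. %E = max fold induction vs max fold induction of reference dual agonist in same experiment.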

[8] = target: T4, Oxysterols receptor LXR-alpha (Homo sapiens); assay: Displacement of [3H]T-0901317 from GAL-linked human LXRalpha expressed in THP1 cells at 20 uM by SPA relative to GW-3965; assay type: cell-based; settings: THP-1
Procedure, shortened: (§4)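 Scintillation proximity displacement with His-tagged hLXRα or hLXRβ LBD (200 ng/well) and 30 nM [3H]T0901317. Beads 0.2 mg/well in phosphate buffer with EDTA, NaCl, DTT, CHAPS, 10% glycerol. 12-point curves from 20 µM; shaken 3 h at room temperature. No-competitor wells = 100% binding; nonspecific binding without protein. Efficacy = maximal displacement relative to reference dual agonist.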

[9] = target: T2, Oxysterols receptor LXR-beta (Homo sapiens); assay: Displacement of [3H]T-0901317 from GAL-linked human LXRbeta expressed in THP1 cells at 20 uM by SPA relative to GW-3965; assay type: cell-based; settings: THP-1; procedure, shortened: as §4
[10] = target: T4, Oxysterols receptor LXR-alpha (Homo sapiens); assay: Activity at human LXRalpha by Gal4 transactivation assay relative to GW-3965; procedure, shortened: as §3
Hepatocyte = assay: Induction on FAS gene expression in human primary hepatocytes at 1 uM; assay type: functional, cell-based
Procedure, shortened: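 Primary human hepatocytes treated with 1 µM compound; FAS mRNA measured by TaqMan-based qRT-PCR.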

[11] = target: T3, Oxysterols receptor LXR-beta; assay: Activity at human LXRbeta by Gal4 transactivation assay; procedure, shortened: as §3
[12] = target: T1, Oxysterols receptor LXR-alpha; assay: Activity at human LXRalpha by Gal4 transactivation assay; procedure, shortened: as §3
Macrophage = assay: Induction of APO-AI-dependent cholesterol efflux in mouse macrophages; assay type: functional, cell-based
Procedure, shortened: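 Peritoneal macrophages labelled 24 h with [3H]cholesterol (1.0 µCi/mL) plus ACAT inhibitor 58-035 (2 µg/mL), with compound. Then 2–4 h equilibration in label-free medium with compound. Efflux for 4 h into DMEM/0.2% BSA with or without apoAI (15 µg/mL). apoAI-dependent efflux = medium radioactivity as % of total cell plus medium. Triplicate.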

Structure (SMILES) | pEC50 [1] | Efficacy [2] [%] | pEC50 [3] | Efficacy [6] [%] | Efficacy [7] [%] | Efficacy [8] [%] | Efficacy [9] [%] | Activity [2] [%] | Efficacy [10] [%] | pEC50 [11] | pEC50 [12] | Activity (THP-1 [4]) [%] | Activity (THP-1 [5]) [%] | Activity (Hepatocyte) | Activity (Macrophage)
COc1cccc(C2SC(c3ccc(Cl)cc3)=NN2C(=O)c2c(F)cc(F)cc2F)c1 (stereo not given) |  | 60 | 5.43 | < 15 |  |  |  |  |  |  |  |  |  |  | 
COc1cccc(C2SC(c3ccc(F)cc3)=NN2C(=O)c2c(F)ccc(F)c2F)c1OC (stereo not given) |  | 74 | 6.01 | < 15 |  |  |  |  |  |  |  | 42 | 35 |  | 
COc1cccc([C@@H]2SC(c3ccc(Cl)cc3)=NN2C(=O)c2c(F)cc(F)cc2F)c1OC |  |  |  | < 15 | < 15 | < 15 | < 15 | < 15 | < 15 |  |  | 0 | 0 |  | 
COc1cccc(C2SC(c3ccc(Cl)c(Cl)c3)=NN2C(=O)c2c(F)cc(F)cc2F)c1OC (stereo not given) |  | 51 | < 5.00 | < 15 |  |  |  |  |  |  |  | 46 | 18 |  | 
O=C(c1c(F)cc(F)cc1F)N1N=C(c2ccc(Cl)cc2)SC1c1ccccc1OC(F)(F)F (stereo not given) |  | 31 | 5.47 | < 15 |  |  |  |  |  |  |  | 23 |  |  | 
COc1cccc(C2SC(c3ccc(F)c(F)c3)=NN2C(=O)c2cccc(F)c2)c1OC (stereo not given) | 5.82 | 83 | 6.25 | 30 |  |  |  |  |  |  |  | 47 | 27 |  | 
COc1cccc(C2SC(c3ccc(Cl)cc3)=NN2C(=O)c2ccccc2)c1OC (stereo not given) |  |  |  | < 15 |  |  |  | < 15 |  |  |  |  |  |  | 
COc1cccc(C2SC(c3ccc(Cl)cc3)=NN2C(=O)c2ccc(F)cc2F)c1OC (stereo not given) | 5.17 | 80 | 6.01 | 50 |  |  |  |  |  |  |  | 40 | 23 |  | 
COc1ccccc1C1(C)SC(c2ccc(F)cc2)=NN1C(=O)c1c(F)cc(F)cc1F (stereo not given) |  | 50 | 5.40 | < 15 |  |  |  |  |  |  |  |  |  |  | 
COc1cccc(C2SC(c3ccc(Cl)cc3)=NN2C(=O)c2ccccc2F)c1OC (stereo not given) |  | 48 | 5.11 | < 15 |  |  |  |  |  |  |  |  |  |  | 
O=S(=O)(c1ccccc1)N(CC(F)(F)F)c1ccc(C(O)(C(F)(F)F)C(F)(F)F)cc1 |  |  |  |  |  |  |  |  |  |  |  |  |  | Active | 
O=C(c1c(F)cc(F)cc1F)N1N=C(c2ccc(Cl)cc2)SC1c1cccc2c1OC(F)(F)O2 (stereo not given) | 5.41 | 74 | 6.10 | 71 |  |  |  |  |  |  |  | 61 | 35 |  | 
COc1cccc(C2SC(c3ccc(F)cc3)=NN2C(=O)c2cc(F)c(F)cc2F)c1OC (stereo not given) |  | 40 | 6.22 | < 15 |  |  |  |  |  |  |  | 48 | 30 |  | 

Continued, in another order:

pEC50 [1] | Efficacy [2] [%] | pEC50 [3] | Efficacy [6] [%] | Efficacy [7] [%] | Efficacy [8] [%] | Efficacy [9] [%] | Activity [2] [%] | Efficacy [10] [%] | pEC50 [11] | pEC50 [12] | Structure (SMILES) | Activity (THP-1 [4]) [%] | Activity (THP-1 [5]) [%] | Activity (Hepatocyte) | Activity (Macrophage)
5.68 | 95 | 6.33 | 40 |  |  |  |  |  |  |  | COc1cccc(C2SC(c3ccc(F)cc3)=NN2C(=O)c2cc(F)cc(F)c2)c1OC (stereo not given) | 37 | 21 |  | 
6.15 | 100 | 7.09 | 64 |  |  |  |  |  |  |  | COc1cccc(C2SC(c3ccc(F)cc3)=NN2C(=O)c2cc(F)c(F)c(OC)c2F)c1OC (stereo not given) | 59 | 30 |  | 
5.62 | 90 | 6.85 | 46 |  |  |  |  |  |  |  | COc1cccc(C2SC(c3ccc(F)cc3)=NN2C(=O)c2cc(F)ccc2C)c1OC (stereo not given) | 32 | 21 |  | 
6.74 | 110 | 7.46 | 80 |  |  |  |  |  |  |  | COc1ccccc1C1SC(c2ccc(Cl)cc2)=NN1C(=O)c1c(F)cc(F)cc1F (stereo not given) | 54 | 57 |  | 
5.72 | 90 | 6.82 | 76 |  |  |  |  |  |  |  | O=C(c1c(F)cc(F)cc1F)N1N=C(c2ccc(F)cc2)SC1c1ccccc1OC(F)F (stereo not given) |  | 26 |  | 
7.01 | 100 | 7.57 | 100 | 100 | 100 | 100 |  | 100 | 8.40 | 7.18 | O=C(O)Cc1cccc(OCCCN(Cc2cccc(C(F)(F)F)c2Cl)CC(c2ccccc2)c2ccccc2)c1 | 100 | 100 | Active | 
6.05 | 92 | 6.80 | 43 |  |  |  |  |  |  |  | COc1cccc(C2SC(c3ccc(F)cc3)=NN2C(=O)c2c(F)cc(Br)cc2F)c1OC (stereo not given) | 42 |  |  | 
7.15 | 100 | 8.22 | 92 |  |  |  |  |  |  |  | COc1cc(F)ccc1C1SC(c2ccc(F)cc2)=NN1C(=O)c1c(F)cc(F)cc1F (stereo not given) | 59 | 99 |  | 
6.05 | 100 | 6.77 | 47 |  |  |  |  |  |  |  | COc1cc(F)c(C(=O)N2N=C(c3ccc(F)cc3)SC2c2cccc(OC)c2OC)c(F)c1 (stereo not given) | 42 | 81 |  | 
5.80 | 94 | 7.17 | 64 | 98 | 80 | 100 |  | 41 | 7.20 | 6.46 | COc1cccc([C@H]2SC(c3ccc(Cl)cc3)=NN2C(=O)c2c(F)cc(F)cc2F)c1OC | 60 | 39 |  | Active
 | 82 | 6.60 | < 15 |  |  |  |  |  |  |  | COc1cccc(C2SC(c3ccc(F)cc3)=NN2C(=O)c2cccc(Cl)c2)c1OC (stereo not given) | 36 | 13 |  | 
5.85 | 98 | 6.70 | 52 |  |  |  |  |  |  |  | COc1cccc(C2SC(c3ccc(C)cc3)=NN2C(=O)c2c(F)cc(F)cc2F)c1OC (stereo not given) | 34 | 24 |  | 
